Calls of active or inactive are those of the source. No cut-off for these calls is given here. Bounds are passed on as bounds.

Data set [1] in a line: Binding affinity to KRAS G12V/S39C-BIT mutant (unknown origin) assessed as dissociation constant by HSQC NMR spectroscopy analysis. Further details: species or system Homo sapiens.
Data set [2] concerns the target GTPase KRas (Homo sapiens, UniProt P01116, G12V). Description: Binding affinity to KRAS G12V mutant (unknown origin) assessed as dissociation constant by HSQC NMR spectroscopy analysis. The procedure, abridged: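 KD was fitted from chemical shift perturbations and reported as mean ± SD. Reported as <10 μM when shifts were near saturation at the first point, >2000 μM when dose-responsive but unfittable, and >10,000 μM when there were no shifts at 500 μM.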

Data set [3] relates to GTPase KRas (Homo sapiens), P01116 [G12C].
The next data set addresses SOS1-KRAS (Homo sapiens, UniProt P01116, G12C).
Data set [4] deals with GTPase KRas (Homo sapiens, UniProt P01116, G12C).
The test system of data set [5] is NCI-H358. Nature of the data set: Antiproliferative activity against human NCI-H358 cells harboring KRAS G12C mutant incubated for 3 days by celltiter glo luminescent assay. It counts as functional, cell-based. To be noted: NCI-H358, 72 h. (In general: In ATP-based viability assays light output follows the ATP content of the culture.)
Data set [6] in a line: Toxicity in NOG mouse assessed as change in body weight at 40 to 80 mg/kg, ip. It counts as organism-based. As to conditions: in vivo, dose 40-80 mg/kg. The gist of the method: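 Female NOG mice with subcutaneous NCI-H358 xenografts, randomized at mean 160 mm3 into groups of n = 8. Dosed ip 40 mg/kg once weekly or 40 mg/kg on 2 consecutive days weekly, in 25% HP-γ-CD at 10 mL/kg, with a vehicle control group. Body weight recorded daily.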

The subject of data set [7] is NCI-H358. Description: Antitumor activity against human NCI-H358 cells xenografted in NOG mouse model assessed as induction of apoptosis at 40 mg/kg, ip administered for 3 days and measured at 6 hrs post last dose. It is filed as functional, organism-based. To be noted: time 3.0 day. The procedure, abridged: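 Female NOG mice, 7–8 weeks old, bearing subcutaneous NCI-H358 tumors (5 million cells in Matrigel, right flank), randomized at mean 180 mm3, n = 5 per group and time point. […] Tumors frozen 6 h after last dose; cleaved caspase 3 measured in tumor lysates.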
Background: A xenograft is tissue or cells of one species grown in another, often human tumour cells in immunodeficient mice.

The next data set can be described thus: cells. As to conditions: Homo sapiens, GP2d, 120 h.
Another data set has as its system LS-513. Description: cells. As to conditions: Homo sapiens, LS-513, 120 h.
Data set [8] deals with GTPase KRas (Homo sapiens, UniProt P01116, G12D). Nature of the data set: Binding affinity to KRAS G12D mutant (unknown origin) assessed as dissociation constant by HSQC NMR spectroscopy analysis.
In data set [9] the test system is NCI-H358. Nature of the data set: Antiproliferative activity against human NCI-H358. It is filed as functional, cell-based.

Sequence of GTPase KRas (Homo sapiens, UniProt P01116, G12C) (P01116 whole entry G12C): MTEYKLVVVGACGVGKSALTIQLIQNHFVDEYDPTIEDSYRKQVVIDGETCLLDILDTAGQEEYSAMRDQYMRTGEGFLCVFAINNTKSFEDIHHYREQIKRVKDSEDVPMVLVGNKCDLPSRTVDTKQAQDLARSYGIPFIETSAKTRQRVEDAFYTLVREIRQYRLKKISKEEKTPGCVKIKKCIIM
Sequence of GTPase KRas (Homo sapiens), P01116 [G12C] (P01116 whole entry G12C): as above
Sequence of SOS1-KRAS (P01116 whole entry G12C, looked up): as the sequence (P01116 whole entry G12C) above
Sequence of GTPase KRas (Homo sapiens, UniProt P01116, G12V) (P01116 whole entry G12V): as the sequence (P01116 whole entry G12C) above, with C12V counted along it
Sequence of GTPase KRas (Homo sapiens, UniProt P01116, G12D) (P01116 whole entry G12D): as the sequence (P01116 whole entry G12C) above, with C12D counted along it

For the compound `N#Cc1c(N)sc2ccccc12`, the Kd (usually the concentration at which binding is half-saturated) in [1] stood at 297 µM.
Turning to `Cc1noc(C2(C)CCCc3sc(N)c(C#N)c32)n1` (stereo not given), the Kd at GTPase KRas [2] was determined as 20 µM.
Regarding `Oc1cccc(F)c1-c1ncccc1F`, the Kd in [1] is > 10000 µM.
As for `CCc1c(C)sc(N)c1C#N`, the Kd in data set [1] came to 143 µM.
`C=CC(=O)Nc1cccc(-c2noc([C@@]3(C)CCCc4sc(N)c(C#N)c43)n2)c1`: the Kinact in data set [3] is 1.1 h⁻¹. In addition, the IC50 (as a rule, the concentration at which inhibition is half-maximal) on SOS1-KRAS is > 10 µM. For the same compound, the affinity at GTPase KRas [4], expressed as Ki, was 8.6 µM.
`COC(=O)c1c(N)sc2c1CCCC2`: the Kd in data set [1] was > 10000 µM.
Same read-out and setting: the value for `CN(C)c1cccc2cccc(Cl)c12` was > 10000 µM.
Take `CNC(=O)C1(C)CCCc2sc(N)c(C#N)c21` (stereo not given): the Kd on GTPase KRas [2] is > 2000 µM.
As to `C=CC(=O)Nc1ccc(-c2noc([C@@]3(C)CCCc4sc(N)c(C#N)c43)n2)cc1`, the Kinact in [3] came to 0.7 h⁻¹. The IC50 against SOS1-KRAS is > 10 µM. On GTPase KRas [4], the Ki (as a rule, the equilibrium dissociation constant of an inhibitor or competing ligand from its target) was 24.1 µM.
Turning to `C=CC(=O)N1CCN(c2cc(-c3noc([C@@]4(C)CCCc5sc(N)c(C#N)c54)n3)nc(N3CCN(C)C[C@@H]3C)c2)CC1`, the EC50 (commonly the concentration at which the effect is half-maximal) was 0.026 µM in the data set on NCI-H358 [5], > 4 µM in the data set “cells” and > 4 µM with LS-513. Besides, the Activity result in [6] is “Toxic”. Besides, in the data set with NCI-H358 [7], the outcome was Active.
In data set [3], `C=CC(=O)N1CCN(c2cccc(-c3noc([C@@]4(C)CCCc5sc(N)c(C#N)c54)n3)c2)CC1` returned a Kinact of 0.3 h⁻¹. Moreover, on SOS1-KRAS, 3.29 µM corresponded to half-maximal inhibition (IC50). The same compound came in with a Ki at GTPase KRas [4] of 7.5 µM.
For the compound `N#Cc1ccsc1N`, the Kd in [1] is > 10000 µM.
Same read-out and setting: the value for `N#Cc1c(N)sc2c1CCCCC2` was 162 µM; that for `N#Cc1csc2c1CCCC2` was > 2000 µM.
Consider `C[C@]1(c2nc(-c3ccc(N)cc3)no2)CCCc2sc(N)c(C#N)c21`, for which the Kd at GTPase KRas [8] is > 2000 µM; at GTPase KRas [2] it was < 10 µM.
Consider `Nc1nc2c(C(F)(F)F)cccc2s1`, for which, in [1], the Kd came out at 1220 µM.
The same measure, in the same setting: the value for `CC1CCCc2sc(N)c(C#N)c21` (stereo not given) was 21 µM.
For `C=CC(=O)N1CCN(c2nc(=O)n(-c3c(C)ccnc3C(C)C)c3nc(-c4c(O)cccc4F)c(F)cc23)[C@@H](C)C1` [SOTORASIB], the results for the EC50 in the data set on NCI-H358 [5] and in the data set on NCI-H358 [9] were 0.0064 µM and 0.006 µM, respectively.
Regarding `CC1(C(=O)Nc2ccccc2)CCCc2sc(N)c(C#N)c21` (stereo not given), on GTPase KRas [2], the Kd turned out to be 1180 µM.
For the compound `Nc1nc2c(s1)CCCC2`, in [1], the Kd turned out to be 715 µM.
`N#Cc1c(N)sc2c1C(C(=O)Nc1ccccc1)CCC2` (stereo not given): the dissociation constant (Kd) at GTPase KRas [2] was found to be 1270 µM.
With `C[C@]1(c2nc(-c3cccc(N)c3)no2)CCCc2sc(N)c(C#N)c21`, the Kd on GTPase KRas [8] was > 2000 µM; on GTPase KRas [2], < 10 µM.
Consider `CC1(C)CCCc2sc(N)c(C#N)c21`, for which the values for the Kd (at GTPase KRas [2]; in data set [1]) were 15 µM and < 10 µM, respectively.
As for `N#Cc1c(N)sc2c1CCC2`, the Kd in [1] is 193 µM.
Consider `N#Cc1c(N)sc2c1CCCC2`, for which the Kd in data set [1] was 116 µM.
With `CC1(C(=O)O)CCCc2sc(N)c(C#N)c21` (stereo not given), the Kd on GTPase KRas [2] was found to be 1160 µM.

The record behind these values is ChEMBL document CHEMBL5214993, “Fragment Optimization of Reversible Binding to the Switch II Pocket on KRAS Leads to a Potent, In Vivo Active KRASG12C Inhibitor” (J Med Chem, 2022).
